ChEMBL document CHEMBL3593157, “Discovery of a 1-isopropyltetrahydroisoquinoline derivative as an orally active N-type calcium channel blocker for neuropathic pain” (Bioorg Med Chem, 2015)

How the values were obtained:
[1] = Inhibition of N-type calcium channel in human IMR-32 cells by FLIPR assay; assay type: cell-based
Summary of the method: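 Fluorometric imaging plate reader calcium assay in IMR-32 human neuroblastoma cells. Nitrendipine present to block endogenous L-type calcium channels. IC50 determined in duplicate in one experiment.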

[2] = target: Cytochrome P450 2D6 (Homo sapiens, UniProt P10635); assay: Inhibition of CYP2D6 in human liver microsomes using dextromethorphan as substrate preincubated for 30 mins before substrate addition measured after 20 mins by LC-MS/MS analysis
[3] = Intrinsic clearance in human liver microsomes at 0.2 uM measured up to 45 mins by LC-MS/MS analysis; assay type: ADME; settings: read-out: CLH
Summary of the method: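 Human liver microsomes (0.2 mg protein/mL) in 100 mM Na+–K+ phosphate buffer pH 7.4 with 1 mM NADPH and 0.1 mM EDTA, preincubated 5 min at 37 °C. Compound at 0.2 µM final, sampled at 0, 15, 30 and 45 min. Residual compound measured by LC–MS/MS. CLint = disappearance rate constant / microsomal protein, from a least-squares linear fit.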

[4] = target: Cytochrome P450 2C9 (Homo sapiens, UniProt P11712); assay: Inhibition of recombinant human CYP2C9 using 7-methoxy-4-trifluoromethylcoumarin as substrate after 45 mins by fluorescence-based assay; assay type: ADME
[5] = target: Voltage-gated inwardly rectifying potassium channel KCNH2 (Homo sapiens, UniProt Q12809); assay: Inhibition of human ERG expressed in CHO cells after 10 mins by Rb efflux assay; assay type: cell-based
[6] = Aqueous solubility of the compound in Japanese Pharmacopoeia 2nd fluid at pH 6.8; assay type: physicochemical
Summary of the method: (§1)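 Solubility measured in Japanese Pharmacopoeia 1st fluid for the dissolution test (pH 1.2) and 2nd fluid (pH 6.8).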

[7] = Aqueous solubility of the compound in Japanese Pharmacopoeia 1st fluid at pH 1.2; assay type: physicochemical; summary of the method: as §1
[8] = system: Mus musculus; assay: Antinociceptive activity in intrathecally dosed ddY mouse assessed as reduction of formalin-induced paw lifting/licking behavior administered 15 mins before formalin challenge measured up to 10 mins; assay type: functional
Summary of the method: (§2)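 Male ddY mice given an intrathecal bolus. After 15 min, 2% formalin (20 µL) injected subcutaneously into the plantar hindpaw. Total lifting/licking time recorded for 0–10 min (first phase) and 15–25 min (second phase). Mean of n = 6 against vehicle, Dunnett's test. ED50 in nmol/body.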

[9] = system: Mus musculus; assay: Antinociceptive activity in intrathecally dosed ddY mouse assessed as reduction of formalin-induced paw lifting/licking behavior administered 15 mins before formalin challenge measured after 15 to 25 mins; assay type: functional; summary of the method: as §2
[10] = system: Mus musculus; assay: Toxicity in intrathecally dosed ddY mouse at 10 to 100 […] measured up to 25 mins; assay type: organism-based; settings: in vivo, icv_or_intrathecal
[11] = system: Mus musculus; assay: Antinociceptive activity in ddY mouse assessed as inhibition of formalin-induced paw lifting/licking behavior at 100 mg/kg, po administered 15 mins before formalin challenge measured up to 15 to 25 mins; assay type: functional
Summary of the method: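 Male ddY mice dosed orally at 100 mg/kg. 2% formalin (20 µL) injected subcutaneously into the plantar hindpaw. Lifting/licking time in the second phase (15–25 min) expressed as % inhibition.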

[12] = system: Rattus norvegicus; assay: Analgesic activity in po dosed Sprague-Dawley rat L5/L6 spinal nerve ligation model assessed as reduction of mechanical allodynia; assay type: functional, organism-based
Summary of the method: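 Male Sprague-Dawley rats with L5/L6 spinal nerve ligation (Chung method). Compound given orally at 1 to 10 mg/kg. Hindpaw withdrawal threshold to mechanical stimuli measured on the operated and non-operated sides against vehicle groups, n = 8. ED50 derived from the dose-response. Dunnett's test against the operated-side vehicle group.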

[13] = system: Rattus norvegicus; assay: Neurotoxicity in Sprague-Dawley rat assessed as effect on motor coordination by measuring time spent on rod at 30 mg/kg, po by rotarod test; assay type: toxicity, organism-based; settings: in vivo
Summary of the method: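 Motor coordination in Sprague-Dawley rats after oral dosing, assessed by an accelerating rotarod test.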

[14] = Lipophilicity, log D of the compound at pH 7.4; assay type: physicochemical
Summary of the method: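 cLogD at pH 7.4 calculated with ACD/PhysChem Batch rather than measured.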

Sequence of Cytochrome P450 2D6 (P10635 whole entry): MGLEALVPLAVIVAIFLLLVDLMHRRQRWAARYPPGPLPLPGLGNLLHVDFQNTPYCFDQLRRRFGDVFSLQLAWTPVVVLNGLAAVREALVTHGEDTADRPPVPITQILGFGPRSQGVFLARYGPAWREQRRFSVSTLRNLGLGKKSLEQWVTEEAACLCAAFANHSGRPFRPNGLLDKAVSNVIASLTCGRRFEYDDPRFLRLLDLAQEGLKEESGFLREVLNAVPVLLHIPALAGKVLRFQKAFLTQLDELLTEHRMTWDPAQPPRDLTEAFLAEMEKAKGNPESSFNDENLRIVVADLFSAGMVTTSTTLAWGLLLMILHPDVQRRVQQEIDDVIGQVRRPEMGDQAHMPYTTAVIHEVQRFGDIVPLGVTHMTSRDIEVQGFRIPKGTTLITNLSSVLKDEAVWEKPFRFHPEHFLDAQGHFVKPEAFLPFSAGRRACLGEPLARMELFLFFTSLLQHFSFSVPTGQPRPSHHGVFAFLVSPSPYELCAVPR
Sequence of Cytochrome P450 2C9 (P11712 whole entry): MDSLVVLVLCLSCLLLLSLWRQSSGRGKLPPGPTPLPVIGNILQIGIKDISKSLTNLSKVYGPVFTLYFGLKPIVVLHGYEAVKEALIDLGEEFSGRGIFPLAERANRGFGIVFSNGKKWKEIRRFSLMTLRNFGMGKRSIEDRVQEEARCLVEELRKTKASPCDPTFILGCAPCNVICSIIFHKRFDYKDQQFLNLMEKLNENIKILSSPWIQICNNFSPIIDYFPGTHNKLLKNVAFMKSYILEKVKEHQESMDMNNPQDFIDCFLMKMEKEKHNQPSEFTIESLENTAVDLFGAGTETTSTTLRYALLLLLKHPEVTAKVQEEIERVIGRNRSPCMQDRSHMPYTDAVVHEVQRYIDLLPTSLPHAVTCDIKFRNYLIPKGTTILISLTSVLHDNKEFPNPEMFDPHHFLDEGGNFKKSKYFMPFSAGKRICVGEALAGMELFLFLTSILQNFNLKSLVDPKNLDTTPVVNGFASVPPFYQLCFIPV
Sequence of Voltage-gated inwardly rectifying potassium channel KCNH2 (Q12809 whole entry): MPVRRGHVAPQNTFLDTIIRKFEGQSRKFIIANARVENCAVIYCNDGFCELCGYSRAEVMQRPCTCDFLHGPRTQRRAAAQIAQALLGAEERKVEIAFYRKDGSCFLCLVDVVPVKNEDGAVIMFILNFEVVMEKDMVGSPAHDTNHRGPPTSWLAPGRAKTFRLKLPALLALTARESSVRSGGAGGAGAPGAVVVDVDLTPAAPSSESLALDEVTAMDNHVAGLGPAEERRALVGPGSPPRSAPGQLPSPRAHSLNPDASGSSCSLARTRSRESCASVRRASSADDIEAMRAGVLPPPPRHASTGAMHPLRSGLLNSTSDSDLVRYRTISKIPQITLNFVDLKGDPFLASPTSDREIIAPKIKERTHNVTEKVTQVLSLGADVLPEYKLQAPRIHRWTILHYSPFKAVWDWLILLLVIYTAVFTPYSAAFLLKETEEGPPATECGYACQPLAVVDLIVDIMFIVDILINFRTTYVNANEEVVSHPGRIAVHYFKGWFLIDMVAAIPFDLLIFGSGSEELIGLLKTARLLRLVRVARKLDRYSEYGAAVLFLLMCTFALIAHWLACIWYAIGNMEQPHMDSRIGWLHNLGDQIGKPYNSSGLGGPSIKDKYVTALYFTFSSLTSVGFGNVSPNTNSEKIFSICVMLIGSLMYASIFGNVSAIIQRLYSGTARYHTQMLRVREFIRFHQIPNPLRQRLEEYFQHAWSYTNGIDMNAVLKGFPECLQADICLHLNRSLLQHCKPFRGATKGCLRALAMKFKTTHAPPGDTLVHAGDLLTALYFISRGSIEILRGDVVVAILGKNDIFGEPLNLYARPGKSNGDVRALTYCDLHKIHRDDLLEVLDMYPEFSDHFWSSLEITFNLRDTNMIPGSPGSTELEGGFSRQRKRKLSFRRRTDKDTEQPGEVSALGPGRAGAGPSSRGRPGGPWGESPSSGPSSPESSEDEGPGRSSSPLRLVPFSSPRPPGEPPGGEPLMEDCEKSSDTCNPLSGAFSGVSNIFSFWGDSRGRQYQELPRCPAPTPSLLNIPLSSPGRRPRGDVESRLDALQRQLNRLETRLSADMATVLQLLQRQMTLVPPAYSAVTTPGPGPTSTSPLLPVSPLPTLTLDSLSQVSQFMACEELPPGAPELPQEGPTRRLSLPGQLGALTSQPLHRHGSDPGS

Compound `O=C(CNCC1(O)CCCCC1)N1CCc2ccccc2C1C1CCOCC1` (stereo not drawn) has an IC50 [1] of 4.1 µM.
With `Cc1cccc2c1C(C(C)C)N(C(=O)CNCC1(O)CCCCC1)CC2` (stereo not drawn) the IC50 [1] was 1.6 µM and the IC50 [2] was < 0.78 µM.
`CC(C)(O)C1c2ccccc2CCN1C(=O)CNCC1(O)CCCCC1` (stereo not drawn) gave an IC50 [1] of 6.1 µM.
In the case of `COc1cccc2c1C(C(C)C)N(C(=O)CNCC1(O)CCCCC1)CC2` (stereo not drawn), the IC50 [1] is reported as 1.4 µM.
`O=C(CNCC1(O)CCCCC1)N1CCc2ccccc2C1` gave an IC50 [1] of 8 µM.
With `Cc1cccc2c1CCN(C(=O)CNCC1(O)CCCCC1)C2C(C)C` (stereo not drawn) the IC50 [1] was 1.4 µM and the IC50 [2] was < 0.78 µM.
For `Cc1ccc2c(c1)C(C(C)C)N(C(=O)CNCC1(O)CCCCC1)CC2` (stereo not drawn), the IC50 [1] was 1.4 µM and the IC50 [2] was < 0.78 µM.
`CC(C)C1c2ccccc2CCN1C(=O)CNCC1(O)CCCCC1` (stereo not drawn) gave an IC50 [1] of 1.1 µM.
`COC(C)(C)C1c2ccccc2CCN1C(=O)CNCC1(O)CCCCC1` (stereo not drawn) gave an IC50 [1] of 3.7 µM.
For `COc1ccc2c(c1)CCN(C(=O)CNCC1(O)CCCCC1)[C@@H]2C(C)C`, the CLint scaled at 0.2 µM [3] was 101 mL/min/kg, the IC50 [4] was > 50 µM and the IC50 [1] was 1.9 µM. For the same compound, the IC50 [5] was > 100 µM, the solubility [6] was > 100 µg/mL and the solubility [7] was > 100 µg/mL. For the same compound, the Activity [8] was “Dose-dependent effect”, the ED50 [8] was >100 nmol and the Activity [9] was “Dose-dependent effect”. For the same compound, the ED50 [9] was 25.4 nmol, the Activity [10] was “Non-toxic” and the inhibition in vivo at 100 mg/kg [11] was 64%. The Activity [12] was “Dose-dependent effect”, the Activity [13] was “Non-toxic” and the logD [14] was 2.4.
For `CCC(CC)C1c2ccccc2CCN1C(=O)CNCC1(O)CCCCC1` (stereo not drawn), the IC50 [1] was 0.73 µM and the IC50 [2] was < 0.78 µM.
`CC(C)C1c2ccc(F)cc2CCN1C(=O)CNCC1(O)CCCCC1` (stereo not drawn) showed an IC50 [1] of 0.89 µM and an IC50 [2] of 0.39 µM.
With `COc1ccc2c(c1)C(C(C)C)N(C(=O)CNCC1(O)CCCCC1)CC2` (stereo not drawn) the IC50 [1] was 1.6 µM.
With `CC(C)C1c2c(F)cccc2CCN1C(=O)CNCC1(O)CCCCC1` (stereo not drawn) the IC50 [1] was 1.5 µM.
With `O=C(CNCC1(O)CCCCC1)N1CCc2ccccc2C1C1CCCC1` (stereo not drawn) the IC50 [1] was 0.99 µM.
For `CC(C)(C)C1c2ccccc2CCN1C(=O)CNCC1(O)CCCCC1` (stereo not drawn), the IC50 [1] was 0.8 µM and the IC50 [2] was < 0.78 µM.
For `O=C(CNCC1(O)CCCCC1)N1CCc2ccccc2[C@@H]1c1ccccc1`, the IC50 [1] was 1 µM and the IC50 [2] was < 0.39 µM.
With `CC1c2ccccc2CCN1C(=O)CNCC1(O)CCCCC1` (stereo not drawn) the IC50 [1] was 2.9 µM.
In the case of `CC(C)C1c2cc(F)ccc2CCN1C(=O)CNCC1(O)CCCCC1` (stereo not drawn), the IC50 [1] is reported as 1.3 µM and the IC50 [2] is reported as 0.68 µM.
For `COc1ccc2c(c1)CCN(C(=O)CNCC1(O)CCCCC1)[C@H]2C(C)C`, the CLint scaled at 0.2 µM [3] was 188 mL/min/kg, the IC50 [4] was > 50 µM and the IC50 [1] was 2.1 µM. For the same compound, the IC50 [5] was > 100 µM, the solubility [6] was > 100 µg/mL and the solubility [7] was > 100 µg/mL.
Work on `COc1ccc2c(c1)CCN(C(=O)CNCC1(O)CCCCC1)C2C(C)C` (stereo not drawn) yielded an IC50 [1] of 1.3 µM.
